One compound from ChEMBL document CHEMBL1127799, “Derivatives of a novel cyclopeptolide. 1. Synthesis, antifungal activity, and structure-activity relationships” (1994) can be followed below.

One test has as its system Candida albicans. Put plainly: Tested for minimum subinhibitory concentration against Candida albicans 4 (Candida albicans) at pH 6.5. It counts as functional. In a few lines:
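Malt extract broth microdilution, initial pH 6.5, inoculum 1×10^3 CFU per 0.2 mL well. Compound diluted from 0.08% stock (5% DMSO/0.2% Tween 80) to final 0.05–100 μg/mL. Macroscopic reading after 48 h, 30 °C. MSIC = lowest concentration giving visible growth inhibition in at least two of three triplicates. Vehicle-only negative controls.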

The species named for another test is Mus musculus. Put plainly: Tested for efficacy of compound in experimental vaginal candidosis (mouse) after oral treatment at dosage of 4 x150 mg kg e-1. Type of test: functional. A digest of the protocol: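 Vaginal candidiasis in hormonally conditioned female NMRI mice (18–20 g), 10 per group, inoculated intravaginally with 50 μL Sabouraud's glucose broth containing 3.5×10^4 CFU C. albicans no. 124. Dosed four times per gavage, 2 h before and 2, 18 and 24 h after infection. Vaginal swabs plated on Sabouraud's glucose agar with streptomycin (0.1 mg/mL), 48 h at 37 °C. Cure = failed reisolation.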

The compound `CC[C@@H](C)[C@H]1C(=O)NCC(=O)N(C)[C@@H](C(C)C)C(=O)N[C@@H](Cc2ccc(OC)cc2)C(=O)O[C@H](C)C(=O)N2CCCC[C@H]2C(=O)N(C)[C@@H](C(C)C)C(=O)N[C@@H](C(C)C)C(=O)N(C)[C@@H](CC(=O)O)C(=O)N(C)[C@@H]([C@@H](C)CC)C(=O)N1C` had an MSIC with Candida albicans of 12.5 µg/mL. Moreover, the Efficacy in the test listed under Mus musculus is 31%.
